Screens deposited in PubChem BioAssay by Sanford-Burnham Center for Chemical Genomics.
SENP7 block = SENP7 protease inhibition | Q9BQF6 | recombinant SENP7, Z-RLRGG-aminoluciferin luminescence, 40 min | inhibition, % at 5 µM | 330,000 compounds, 1.5% hits;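 active means inhibition above about 50% at the single test dose, limit read from the data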
SENP1 FRET inh = blocks the human SENP1 SUMO protease catalytic domain. recombinant SENP1 catalytic domain, CyPet-SUMO1-YPet FRET cleavage. 360,000 compounds, 0.21% hits. Q9P0U3. inhibition, % at 10 µM;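 active means inhibition at least 30% at 10 µM, raw YFP signal under a set limit, fluorescence ratio 0.5 to 1.5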
Target sequence (Q9P0U3 419-644 limits assumed): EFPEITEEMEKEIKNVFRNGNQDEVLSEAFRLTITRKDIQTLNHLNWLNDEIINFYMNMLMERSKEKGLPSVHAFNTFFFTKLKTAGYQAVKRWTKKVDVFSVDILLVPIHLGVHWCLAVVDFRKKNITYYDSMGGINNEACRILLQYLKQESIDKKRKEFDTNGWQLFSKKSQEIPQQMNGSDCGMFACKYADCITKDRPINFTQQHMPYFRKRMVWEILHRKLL
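Assay system – human recombinant His6-tagged SENP1 catalytic domain enzyme · Input – SENP1 enzyme, 20 pM final · Buffer or medium – Tris pH 8 buffer plus EDTA, NaCl, BME, BSA, NP40, catalase · Schedule – 50 min reaction at room temperature · Technique – FRET read of cyan and yellow fluorescence · Control set – no-enzyme wells low, DMSO-plus-enzyme wells high control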
SENP6 block = inhibitors of human SENP6 protease | AID 2599 | Q9GZR1 | Recombinant SENP6 catalytic domain, aminoluciferin luminescence | 330,000 compounds, 1.8% hits | inhibition, % at 10 µM;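 active means inhibition above about 50% at the single tested dose, limit read from the data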
Target sequence (Q9GZR1 628-1112 limits assumed): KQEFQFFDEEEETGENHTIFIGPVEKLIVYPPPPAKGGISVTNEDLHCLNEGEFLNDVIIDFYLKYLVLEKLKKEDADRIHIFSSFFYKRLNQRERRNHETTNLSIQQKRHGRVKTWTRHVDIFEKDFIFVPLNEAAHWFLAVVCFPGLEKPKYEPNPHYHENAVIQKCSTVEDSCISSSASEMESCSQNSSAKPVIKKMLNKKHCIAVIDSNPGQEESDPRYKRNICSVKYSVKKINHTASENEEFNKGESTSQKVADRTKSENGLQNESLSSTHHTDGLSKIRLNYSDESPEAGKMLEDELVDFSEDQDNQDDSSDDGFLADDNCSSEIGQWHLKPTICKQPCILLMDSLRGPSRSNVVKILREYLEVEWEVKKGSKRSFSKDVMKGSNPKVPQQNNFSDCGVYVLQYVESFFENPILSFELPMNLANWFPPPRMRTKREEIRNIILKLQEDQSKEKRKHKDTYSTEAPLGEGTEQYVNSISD
SENP8 block-1 = inhibitors of human SENP8 protease; Q96LD8; AID 2540; purified SENP8, Z-RLRGG-aminoluciferin cleavage, luminescence; inhibition, % at 10 µM; 330,000 compounds, 1.2% hits; in the data active means inhibition above about 50%
SENP8 block-2 = blocks human SENP8 cleavage of Nedd8 substrate | Q96LD8 | recombinant SENP8, Nedd8 substrate fluorescence | inhibition, % at 20 µM | 360,000 compounds, 0.64% hits | AID 602440; in the data active means inhibition mostly above about 40%, no sharp cut-off; inactive means mostly below about 27%
SENP8 conf = confirmation of human SENP8 protease inhibitors; shares compounds with SENP7 block; Recombinant SENP8, Z-RLRGG-aminoluciferin luminescence, 60 min; inhibition, % at 12.5 µM; 6,200 compounds, 40% hits;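 active means mean inhibition across replicates above about 50%, limit read from the data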
SENP6 confirm = human SENP6 inhibition, confirmed. shares compounds with SENP7 block. recombinant SENP6, Z-RLRGG-aminoluciferin luminescence. inhibition, % at 12.5 µM. 6,200 compounds, 58% hits. AID 488915
SENP7 conf = human SENP7 inhibition, confirmed; shares compounds with SENP7 block; recombinant SENP7, Z-RLRGG-aminoluciferin luminescence, 40 min; inhibition, % at 12.5 µM; 6,200 compounds, 69% hits
Casp3 select = caspase-3 inhibition (SENP selectivity assay). shares compounds with SENP7 block. purified caspase-3, Z-DEVD-aminoluciferin luminescence, 60 min. inhibition, % at 12.5 µM. 6,200 compounds, 60% hits. AID 488918;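 active means mean inhibition above about 50%, limit read from the data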
SENP luc ctr = interferes with luciferase luminescence in SENP counter-screen | shares compounds with SENP7 block | Pre-incubated SENP8/Z-RLRGG-aminoluciferin, luciferase luminescence interference | inhibition, % at 12.5 µM | 6,200 compounds, 39% hits;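 active means mean inhibition above about 50% when retested at one dose, limit read from the data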
Each line names hits and unclear results; the compound was inactive in the other large screens (follow-up assays come after a bar, where shown). Shown are actives, neighbours in structure and some others; about 2.5% of the full set was active somewhere.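 How the source made its calls, unless noted: active means mean inhibition above about 50% in the one-dose retest (limit read from the data); inactive means the rest.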

Cc1sc2ncnc(SCC(=O)N3CCCC(C(F)(F)F)C3)c2c1C (centres undefined)	none
CCN1CCN(S(=O)(=O)Cc2ccccc2Cl)CC1	none
COC(=O)c1sc(NC(=O)c2ccncc2)nc1C	SENP7 block 94, SENP6 block 90, SENP8 block-1 86 | SENP8 conf 80 | SENP6 confirm 91 | SENP7 conf 100 | Casp3 select 97 | SENP luc ctr inactive
CSc1ccc(/C=C/C(=O)c2ccc(O)cc2)cc1	SENP6 block 81, SENP8 block-1 74 | SENP8 conf 69 | SENP6 confirm 64 | SENP7 conf inactive | Casp3 select inactive | SENP luc ctr inactive
Cc1cccc(-n2ncc3c(N4CCC(C)CC4)ncnc32)c1	SENP6 block 61, SENP8 block-1 54 | SENP8 conf 60 | SENP6 confirm 59 | SENP7 conf 83 | Casp3 select inactive | SENP luc ctr inactive
CCC(C)(C)c1ccc(OCCCC[n+]2cccc(C)c2)c(C(C)(C)CC)c1	none (no result: SENP7 block, SENP6 block, SENP8 block-1)
O=C(N/N=C/c1ccc([N+](=O)[O-])o1)C1CC1	none
CCCN(Cc1cc(=O)[nH]c2ccccc12)C(=O)CC	SENP6 block 98 | SENP8 conf inactive | SENP6 confirm inactive | SENP7 conf inactive | Casp3 select inactive | SENP luc ctr inactive
Cc1cccc(C)c1NC(=O)c1cn(-c2ccccc2)nc1-c1ccccc1	none
O=C(COc1ccc(Cl)cc1Cl)Nc1ccccn1	SENP7 block 100, SENP8 block-1 98 | SENP8 conf 96 | SENP6 confirm 98 | SENP7 conf 101 | Casp3 select 96 | SENP luc ctr 80
Cc1ccc(-n2ncc3c(=O)n(CC(N)=O)cnc32)cc1C	none
CCc1ccc(NC(=O)Cn2cnc3c(=O)n(C)c(=O)n(C)c32)cc1	none
COc1ccc(C(=O)Nc2nc3ccccc3[nH]2)cc1OC	none
Cc1nc(SCC(=O)NCc2ccccc2)c2oc3ccccc3c2n1	none
CCNC(=O)C1(C)CCN(C(=O)c2cccc(C#N)c2)C1 (centres undefined)	none (no result: SENP7 block, SENP6 block, SENP8 block-1)
CC1CN(C(=O)N2CCCCC2)CCN1C(=O)N1CCCCC1 (centres undefined)	none
COc1cccc(/C=C/C(=O)Nc2cccc(C(C)=O)c2)c1OC	none
COCCCN1C(=O)C(CC(=O)NCCCN(C)C)CC(C(=O)N(C(C)C)C(C)C)=C1C (centres undefined)	none (no result: SENP7 block, SENP6 block, SENP8 block-1)
Cc1ccc2nc(NC(=O)c3cccs3)sc2c1	SENP7 block 98, SENP6 block 92, SENP8 block-1 89 | SENP8 conf inactive | SENP6 confirm 89 | SENP7 conf 92 | Casp3 select 74 | SENP luc ctr inactive
Nc1ccccc1C(=O)Nc1cccc(C(=O)O)c1	SENP6 block 95, SENP8 block-1 92 | SENP8 conf 96 | SENP6 confirm 97 | SENP7 conf 101 | Casp3 select 82 | SENP luc ctr 96
O=C(CCN1C(=O)c2ccc([N+](=O)[O-])cc2C1=O)Nc1ccccc1C(=O)O	none
Brc1ccc(-c2nc3ccccc3s2)s1	SENP7 block 96, SENP6 block 95, SENP8 block-1 95 | SENP8 conf 66 | SENP6 confirm 82 | SENP7 conf 87 | Casp3 select inactive | SENP luc ctr 67
Cc1occc1C(=O)Nc1cccc(C(=O)O)c1	SENP7 block 96, SENP6 block 96, SENP8 block-1 91 | SENP8 conf 95 | SENP6 confirm 95 | SENP7 conf 101 | Casp3 select 72 | SENP luc ctr 93
Cc1ccccc1C(=O)NCCN1CCOCC1	none
O=C(Nc1ccccc1C(=O)O)c1ccccc1	none
COc1ccc(Cc2nc3ccc(C(=O)NC(C)Cc4ncccc4C)cc3o2)cc1OC (centres undefined)	none
CC1CCCN(c2ncnc3c2cnn3-c2ccccc2)C1 (centres undefined)	SENP6 block 64, SENP8 block-1 62 | SENP8 conf inactive | SENP6 confirm inactive | SENP7 conf 68 | Casp3 select inactive | SENP luc ctr 53
CCCCn1c(NC(=O)c2ccccc2Cl)c(C#N)c2nc3ccccc3nc21	SENP7 block 70, SENP6 block 96, SENP8 block-1 94 | SENP8 conf 76 | SENP6 confirm 90 | SENP7 conf 78 | Casp3 select inactive | SENP luc ctr inactive
CN(Cc1cn(-c2ccccc2)nc1-c1ccc(F)cc1)C(=O)CCC(=O)O	none
COC(=O)c1sc2nc3c(cc2c1N)CCCC3	SENP7 block 74.9, SENP8 block-1 56.7 | SENP8 conf inactive | SENP6 confirm 72.1 | SENP7 conf 91.3 | Casp3 select 76.2 | SENP luc ctr 50.9
CC(=O)Nc1ccc(/C=C2\CCc3ccccc3C2=O)cc1	SENP6 block 56 | SENP8 conf inactive | SENP6 confirm inactive | SENP7 conf inactive | Casp3 select inactive | SENP luc ctr inactive
O=S1(=O)N=C(Nc2nc3c(s2)CCCC3)c2ccccc21	SENP7 block 76.5, SENP6 block 85.8, SENP8 block-1 77.3 | SENP8 conf 82.7 | SENP6 confirm 77.5 | SENP7 conf 93.9 | Casp3 select 86.1 | SENP luc ctr 51.7
Cc1nc(-c2coc3cc(OCC(=O)O)ccc3c2=O)cs1	SENP6 block 65 | SENP8 conf 57 | SENP6 confirm 54 | SENP7 conf 86 | Casp3 select 88 | SENP luc ctr 63
Cc1occc1C(=O)Nc1ccc2c(c1)OCO2	SENP7 block 80, SENP6 block 84, SENP8 block-1 54 | SENP8 conf 64 | SENP6 confirm 63 | SENP7 conf 89 | Casp3 select 90 | SENP luc ctr 74
CCOC(=O)c1sc(/N=C/c2ccc(O)cc2O)cc1C	SENP6 block 96, SENP8 block-1 94 | SENP8 conf 78 | SENP6 confirm 98 | SENP7 conf 101 | Casp3 select 83 | SENP luc ctr inactive
Cc1occc1C(=O)N/N=C/c1ccc(-c2ccccc2)cc1	SENP7 block 100, SENP6 block 99, SENP8 block-1 97 | SENP8 conf 71 | SENP6 confirm 100 | SENP7 conf 103 | Casp3 select 98 | SENP luc ctr 70
CCN(CC(=O)NCc1ccc(Cl)cc1)C(=O)CN1C(=O)NC(CC)(c2ccccc2)C1=O (centres undefined)	none
CC(=O)Cc1nsc(NC(=O)c2ccc(-c3ccccc3Cl)o2)n1	SENP8 block-1 57 | SENP8 conf 83 | SENP6 confirm 79 | SENP7 conf 92 | Casp3 select 66 | SENP luc ctr 66
